In ChEMBL document CHEMBL1139103, “Identification of novel glycine sulfonamide antagonists for the EP1 receptor” (Bioorg Med Chem Lett, 2007):

What was measured:
[1] = biological target: T1, Prostaglandin E2 receptor EP1 subtype (Homo sapiens, UniProt P34995); assay: Antagonist activity at human EP1 expressed in CHOK1 cells receptor assessed as inhibition of intracellular calcium mobilization by FLIPR assay; format: functional, cell-based, CHO-K1
T1 sequence (P34995 whole entry): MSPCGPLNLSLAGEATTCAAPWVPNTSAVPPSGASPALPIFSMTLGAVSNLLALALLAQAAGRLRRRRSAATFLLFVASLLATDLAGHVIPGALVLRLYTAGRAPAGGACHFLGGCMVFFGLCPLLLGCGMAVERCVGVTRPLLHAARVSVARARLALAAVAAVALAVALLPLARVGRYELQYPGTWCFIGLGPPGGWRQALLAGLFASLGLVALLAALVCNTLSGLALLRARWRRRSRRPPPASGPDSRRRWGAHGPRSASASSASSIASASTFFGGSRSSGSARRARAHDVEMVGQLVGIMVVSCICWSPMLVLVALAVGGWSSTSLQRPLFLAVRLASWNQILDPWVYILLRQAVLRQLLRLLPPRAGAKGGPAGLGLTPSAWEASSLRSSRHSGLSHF
How it was run: (§1)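 Stable EP1- or EP3-transfected CHO-K1 whole cells loaded with calcium-sensitive dye Fluo-3; inhibition of PGE2-evoked intracellular Ca2+ mobilisation read on a fluorimetric imaging plate reader (FLIPR). IC50s converted to pKi. Means of at least two experiments unless specified.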

[2] = biological target: T1, Prostaglandin E2 receptor EP1 subtype; assay: Displacement of [3H]PGE2 from EP1 expressed in CHO cells; format: cell-based
How it was run: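 Membranes from stable EP1-transfected CHO-K1 cells incubated with compound and [3H]-PGE2 (3 nM final) for 30 min at 30 °C. Bound radioactivity counted by liquid scintillation. Means of at least four experiments.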

[3] = biological target: T1, Prostaglandin E2 receptor EP1 subtype; assay: Antagonist activity at human EP1 receptor expressed in CHO cells receptor by […] reporter gene assay; format: functional, cell-based; details: read-out: pA2 (converted)
How it was run: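 CHO cells stably co-transfected with NFAT reporter gene and human EP1 (pCIN3) were quiesced 24 h before assay. PGE2 concentration-response curves run without antagonist and with five antagonist concentrations, 4 h incubation, luciferase readout. Dose ratios from PGE2 EC50s; log(dose ratio − 1) vs log[antagonist] fitted by linear regression to give pA2 and slope.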

[4] = biological target: T2, Prostaglandin E2 receptor EP3 subtype (Homo sapiens, UniProt P43115); assay: Antagonist activity at human EP3 expressed in CHOK1 cells receptor assessed as inhibition intracellular calcium mobilization by FLIPR assay; format: functional, cell-based, CHO-K1; how it was run: as §1
T2 sequence (P43115 whole entry): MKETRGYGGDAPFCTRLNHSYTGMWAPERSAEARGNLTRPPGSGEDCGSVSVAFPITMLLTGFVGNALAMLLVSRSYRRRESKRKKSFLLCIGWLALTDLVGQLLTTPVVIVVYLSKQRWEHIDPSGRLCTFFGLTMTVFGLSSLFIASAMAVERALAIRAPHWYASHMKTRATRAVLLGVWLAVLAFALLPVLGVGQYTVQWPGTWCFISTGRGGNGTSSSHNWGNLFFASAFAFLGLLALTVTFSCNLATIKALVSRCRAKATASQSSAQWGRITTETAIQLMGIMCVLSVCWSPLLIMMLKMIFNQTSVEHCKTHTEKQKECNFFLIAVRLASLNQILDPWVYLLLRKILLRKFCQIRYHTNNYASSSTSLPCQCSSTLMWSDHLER

Homo sapiens = species: Homo sapiens; assay: Selectivity for EP1 receptor over EP3 receptor
Thromboxane A2 receptor = biological target: T3, Thromboxane A2 receptor (Homo sapiens, UniProt P21731); assay: Inhibition of TP receptor
T3 sequence (P21731 whole entry): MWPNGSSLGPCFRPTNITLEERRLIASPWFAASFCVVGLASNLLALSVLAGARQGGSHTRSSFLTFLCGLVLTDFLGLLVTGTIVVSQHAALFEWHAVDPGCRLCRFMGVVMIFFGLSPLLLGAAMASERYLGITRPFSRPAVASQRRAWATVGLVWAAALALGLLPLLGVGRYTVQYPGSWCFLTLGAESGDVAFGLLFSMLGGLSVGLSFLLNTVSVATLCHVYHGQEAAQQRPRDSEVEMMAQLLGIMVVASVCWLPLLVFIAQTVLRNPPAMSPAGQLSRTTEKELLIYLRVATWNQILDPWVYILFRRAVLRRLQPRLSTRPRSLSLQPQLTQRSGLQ

[5] = biological target: Prostaglandin F2-alpha receptor (Homo sapiens, UniProt P43088); assay: Inhibition of FP receptor
Cytochrome P450 1A2 = biological target: T4, Cytochrome P450 1A2 (Homo sapiens, UniProt P05177); assay: Inhibition of CYP1A2; format: ADME
T4 sequence (P05177 whole entry): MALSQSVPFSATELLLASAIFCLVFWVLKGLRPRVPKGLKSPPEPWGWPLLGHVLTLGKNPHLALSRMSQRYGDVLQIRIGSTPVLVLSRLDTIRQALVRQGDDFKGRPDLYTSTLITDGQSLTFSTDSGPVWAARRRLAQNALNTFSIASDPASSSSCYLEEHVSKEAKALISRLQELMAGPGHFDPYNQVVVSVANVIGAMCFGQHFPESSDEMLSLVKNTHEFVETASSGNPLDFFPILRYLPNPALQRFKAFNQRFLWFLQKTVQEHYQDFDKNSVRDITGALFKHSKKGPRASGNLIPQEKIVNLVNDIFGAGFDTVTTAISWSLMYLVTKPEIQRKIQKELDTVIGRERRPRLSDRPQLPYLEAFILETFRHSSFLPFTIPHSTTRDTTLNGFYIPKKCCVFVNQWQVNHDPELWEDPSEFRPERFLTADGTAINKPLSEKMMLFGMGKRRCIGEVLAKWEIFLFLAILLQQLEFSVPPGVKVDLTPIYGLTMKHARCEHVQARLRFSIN

Cytochrome P450 2C9 = Cytochrome P450 2C9 (Homo sapiens, UniProt P11712); assay: Inhibition of CYP2C9; format: ADME
Cytochrome P450 2C19 = Cytochrome P450 2C19 (Homo sapiens, UniProt P33261); assay: Inhibition of CYP2C19; format: ADME
Cytochrome P450 2D6 = Cytochrome P450 2D6 (Homo sapiens, UniProt P10635); assay: Inhibition of CYP2D6; format: ADME
Cytochrome P450 3A4 = Cytochrome P450 3A4 (Homo sapiens, UniProt P08684); assay: Inhibition of CYP3A4; format: ADME
Cytochrome P450 3A4, sequence (P08684 whole entry): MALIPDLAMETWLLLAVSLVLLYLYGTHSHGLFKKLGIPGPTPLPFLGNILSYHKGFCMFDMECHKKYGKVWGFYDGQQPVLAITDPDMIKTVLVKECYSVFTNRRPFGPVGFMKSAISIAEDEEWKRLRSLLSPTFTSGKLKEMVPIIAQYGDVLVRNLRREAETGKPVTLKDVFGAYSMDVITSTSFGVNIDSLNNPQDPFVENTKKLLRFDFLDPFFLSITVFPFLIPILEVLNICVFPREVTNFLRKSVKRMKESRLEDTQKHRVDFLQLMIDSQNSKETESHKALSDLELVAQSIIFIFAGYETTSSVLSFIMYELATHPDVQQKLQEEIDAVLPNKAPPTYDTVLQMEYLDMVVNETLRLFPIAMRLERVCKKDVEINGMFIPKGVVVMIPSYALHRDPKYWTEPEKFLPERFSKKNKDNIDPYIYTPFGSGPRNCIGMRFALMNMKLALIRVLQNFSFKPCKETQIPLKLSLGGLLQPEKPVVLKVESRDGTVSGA

Cytochrome P450 2C19, sequence (P33261 whole entry): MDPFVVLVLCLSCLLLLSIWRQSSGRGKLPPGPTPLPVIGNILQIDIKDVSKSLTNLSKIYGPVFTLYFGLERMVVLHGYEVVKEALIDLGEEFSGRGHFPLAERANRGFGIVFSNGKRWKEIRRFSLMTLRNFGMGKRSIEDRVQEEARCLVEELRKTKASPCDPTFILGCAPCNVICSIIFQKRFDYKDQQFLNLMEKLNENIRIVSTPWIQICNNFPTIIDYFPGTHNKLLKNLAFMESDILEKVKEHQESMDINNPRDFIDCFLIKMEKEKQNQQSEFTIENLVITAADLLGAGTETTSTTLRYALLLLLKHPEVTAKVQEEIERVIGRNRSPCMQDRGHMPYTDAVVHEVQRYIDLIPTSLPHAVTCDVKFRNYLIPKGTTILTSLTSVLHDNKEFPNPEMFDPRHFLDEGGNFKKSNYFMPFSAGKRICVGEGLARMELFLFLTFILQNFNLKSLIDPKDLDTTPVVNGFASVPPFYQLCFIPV
Prostaglandin F2-alpha receptor, sequence (P43088 whole entry): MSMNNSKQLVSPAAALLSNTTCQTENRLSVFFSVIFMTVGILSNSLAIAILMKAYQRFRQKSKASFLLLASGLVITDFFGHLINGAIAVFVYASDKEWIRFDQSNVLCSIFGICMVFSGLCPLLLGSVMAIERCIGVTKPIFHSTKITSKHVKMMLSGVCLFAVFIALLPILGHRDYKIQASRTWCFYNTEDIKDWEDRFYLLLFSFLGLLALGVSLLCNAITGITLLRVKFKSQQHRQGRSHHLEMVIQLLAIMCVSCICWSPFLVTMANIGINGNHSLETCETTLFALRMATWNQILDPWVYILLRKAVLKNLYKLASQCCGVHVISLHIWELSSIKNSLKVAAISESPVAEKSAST
Cytochrome P450 2D6, sequence (P10635 whole entry): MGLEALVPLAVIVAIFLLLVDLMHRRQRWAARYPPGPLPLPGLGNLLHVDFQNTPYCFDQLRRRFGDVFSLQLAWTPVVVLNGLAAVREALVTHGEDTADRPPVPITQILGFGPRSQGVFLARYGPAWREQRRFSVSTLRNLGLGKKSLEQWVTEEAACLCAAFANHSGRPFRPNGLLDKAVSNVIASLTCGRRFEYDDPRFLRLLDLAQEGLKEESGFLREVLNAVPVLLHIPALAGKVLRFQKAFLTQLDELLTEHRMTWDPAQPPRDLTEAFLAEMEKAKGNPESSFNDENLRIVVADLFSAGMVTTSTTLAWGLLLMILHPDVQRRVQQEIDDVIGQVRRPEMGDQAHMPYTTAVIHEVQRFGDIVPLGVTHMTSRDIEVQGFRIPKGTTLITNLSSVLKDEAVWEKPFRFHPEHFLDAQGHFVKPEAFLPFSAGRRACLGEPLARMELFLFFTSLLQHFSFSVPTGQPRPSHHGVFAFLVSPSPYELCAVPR
Cytochrome P450 2C9, sequence (P11712 whole entry): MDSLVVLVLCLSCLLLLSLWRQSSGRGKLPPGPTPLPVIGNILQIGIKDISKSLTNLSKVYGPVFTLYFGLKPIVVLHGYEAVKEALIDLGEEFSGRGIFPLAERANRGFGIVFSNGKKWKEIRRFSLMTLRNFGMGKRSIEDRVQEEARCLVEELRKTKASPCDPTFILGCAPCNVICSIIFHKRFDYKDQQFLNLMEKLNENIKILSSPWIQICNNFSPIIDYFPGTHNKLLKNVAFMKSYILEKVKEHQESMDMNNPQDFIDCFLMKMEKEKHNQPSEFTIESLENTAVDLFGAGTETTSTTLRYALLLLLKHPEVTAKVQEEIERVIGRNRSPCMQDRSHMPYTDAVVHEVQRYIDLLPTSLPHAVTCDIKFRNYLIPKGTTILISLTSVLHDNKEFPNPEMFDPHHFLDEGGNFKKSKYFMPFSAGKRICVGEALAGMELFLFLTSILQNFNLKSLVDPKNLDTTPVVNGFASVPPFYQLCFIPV

Row | Ki [1] [nM] | SMILES | also measured
1 | > 1580 | COc1ccc(CCNC(=O)CN(c2ccc(F)cc2)S(=O)(=O)c2ccc(C)cc2)cc1OC | 
2 | 66.1 | COc1ccc(CCNC(=O)CN(c2ccccc2C)S(=O)(=O)c2ccc(C)cc2)c(F)c1OC | 
3 | > 1450 | Cc1ccc(S(=O)(=O)N(CC(=O)NCc2ccc(Cl)cc2)c2ncccc2C)cc1 | Ki [2]: 794 nM
4 | 13.5 | CCc1ccccc1N(CC(=O)NCCc1ccc(OC)c(OC)c1)S(=O)(=O)c1ccc(C)cc1 | Kb [3]: 5.01 nM
5 | 34.7 | COc1ccc(CCNC(=O)CN(c2cccc(Br)c2)S(=O)(=O)c2ccc(C)cc2)cc1OC | 
6 | 708 | CCc1ccccc1N(CC(=O)NCCc1ccc(OC)c(OC)c1)S(=O)(=O)c1cccc(OC(F)(F)F)c1 | 
7 | 72.4 | CCn1nccc1N(CC(=O)NCc1ccc(Cl)cc1)S(=O)(=O)c1ccc(C)cc1 | Ki [2]: 158 nM
8 | 22.9 | CCc1ccccc1N(CC(=O)NCc1ccc(Br)cc1)S(=O)(=O)c1ccc(C)cc1 | 
9 | 19.1 | CCc1ccccc1N(CC(=O)NCCc1ccc(OC)c(OC)c1)S(=O)(=O)c1ccc(C(F)(F)F)cc1 | 
10 | > 1120 | COc1ccc(CCNC(=O)CN(c2ccc(C)cc2)S(=O)(=O)c2ccc(C)cc2)cc1OC | 
11 | 1410 | CCc1ccccc1N(CC(=O)NCc1cccc(Cl)c1)S(=O)(=O)c1ccc(C)cc1 | Ki [2]: 251 nM
12 | 661 | Cc1ccc(S(=O)(=O)N(CC(=O)NCCc2ccc(Cl)cc2)c2ccccc2C)cc1 | 
13 | 1070 | CCc1ccccc1N(CC(=O)NCc1ccccc1OC)S(=O)(=O)c1ccc(C)cc1 | 
14 | 35.5 | CCc1ccccc1N(CC(=O)NCc1ccc(OC)cc1)S(=O)(=O)c1ccc(C)cc1 | Ki [2]: 25.1 nM
15 | 282 | CCc1ccccc1N(CC(=O)NCc1ccc(OC)c(OC)c1)S(=O)(=O)c1ccc(C)cc1 | Ki [2]: 25.1 nM
16 | > 1450 | Cc1ccc(S(=O)(=O)N(CC(=O)NCc2ccc(Cl)cc2)c2ccccn2)cc1 | Ki [2]: > 1000 nM
17 | 589 | Cc1ccc(S(=O)(=O)N(CC(=O)NCc2ccc(Cl)cc2)c2ccnn2C)cc1 | Ki [2]: 398 nM
18 | > 1450 | Cc1ccc(S(=O)(=O)N(CC(=O)NCc2ccc(Cl)cc2)c2cccc(C)n2)cc1 | Ki [2]: > 1000 nM
19 | 676 | Cc1ccc(S(=O)(=O)N(CC(=O)NCc2ccc(Cl)cc2)c2cccnc2C)cc1 | Ki [2]: 200 nM
20 | 61.7 | COc1ccc(CCNC(=O)CN(c2cccc(C)c2)S(=O)(=O)c2ccc(C)cc2)cc1OC | 
21 | 1660 | CCc1ccccc1N(CC(=O)NCCc1ccc(OC)c(OC)c1)S(=O)(=O)c1cccc(C)c1 | 
22 | 170 | CCc1ccccc1N(CC(=O)NCCc1ccc(OC)c(OC)c1)S(=O)(=O)c1ccc(OC)cc1 | 
23 | > 3800 | COc1ccc(CCNC(=O)CN(c2ccc(Br)cc2)S(=O)(=O)c2ccc(C)cc2)cc1OC | 
24 | 31.6 | CCc1ccccc1N(CC(=O)NCCc1ccc(OC)c(OC)c1)S(=O)(=O)c1ccc(C#N)cc1 | 
25 | 38.9 | COc1ccc(CCNC(=O)CN(c2ccccc2C)S(=O)(=O)c2ccc(C)cc2)cc1OC | 
26 | 209 | CCc1ccccc1N(CC(=O)NCc1ccc(C(F)(F)F)cc1)S(=O)(=O)c1ccc(C)cc1 | 

Row | Ki [1] [nM] | SMILES | also measured
27 | 166 | CCc1ccccc1N(CC(=O)NCCc1ccc(OC)c(OC)c1)S(=O)(=O)c1ccccc1C | 
28 | 69.2 | CCc1ccccc1N(CC(=O)NCCc1ccc(OC)c(OC)c1)S(=O)(=O)c1ccc(OC(F)(F)F)cc1 | 
29 | 135 | CCc1ccccc1N(CC(=O)NCc1ccccc1F)S(=O)(=O)c1ccc(C)cc1 | 
30 | 12.9 | COc1ccc(CCNC(=O)CN(c2cccc(C)c2C)S(=O)(=O)c2ccc(C)cc2)cc1OC | 
31 | > 1580 | COc1ccc(N(CC(=O)NCCc2ccc(OC)c(OC)c2)S(=O)(=O)c2ccc(C)cc2)cc1 | 
32 | 589 | COc1ccc(CCNC(=O)CN(c2ccccc2)S(=O)(=O)c2ccc(C)cc2)cc1OC | 
33 | 2000 | CCc1ccccc1N(CC(=O)NCCc1ccc(OC)c(OC)c1)S(=O)(=O)c1ccccc1Cl | 
34 | 61.7 | COc1ccc(CCNC(=O)CN(c2cccc(Cl)c2)S(=O)(=O)c2ccc(C)cc2)cc1OC | 
35 | 427 | CCc1ccccc1N(CC(=O)NCc1cccc(OC(F)(F)F)c1)S(=O)(=O)c1ccc(C)cc1 | 
36 | 11.5 | CCc1ccccc1N(CC(=O)NCc1ccc(Cl)cc1)S(=O)(=O)c1ccc(C)cc1 | Ki [4]: 794 nM; Ratio pKi (Homo sapiens): 100; IC50 (Thromboxane A2 receptor): > 10000 nM; IC50 [5]: 4170 nM; IC50 (Cytochrome P450 1A2): 31600 nM; IC50 (Cytochrome P450 2C9): 6310 nM; IC50 (Cytochrome P450 2C19): 2000 nM; IC50 (Cytochrome P450 2D6): 100000 nM; IC50 (Cytochrome P450 3A4): 251 nM; Ki [2]: 10 nM
37 | 170 | COc1ccc(CCNC(=O)CN(c2ccccc2C)S(=O)(=O)c2ccc(C)cc2)cc1 | 
38 | 240 | CCc1ccccc1N(CC(=O)NCCc1ccc(OC)c(OC)c1)S(=O)(=O)c1cccc(C#N)c1 | 
39 | 741 | COc1ccc(CCNC(=O)CN(c2ccccc2C)S(=O)(=O)c2ccccc2)cc1OC | 
40 | > 1450 | Cc1ccc(S(=O)(=O)N(CC(=O)NCc2ccc(Cl)cc2)c2cccnc2)cc1 | Ki [2]: > 1000 nM
41 | 30.9 | COc1ccc(CCNC(=O)CN(c2cccc(C(F)(F)F)c2)S(=O)(=O)c2ccc(C)cc2)cc1OC | 
42 | 89.1 | Cc1ccc(S(=O)(=O)N(CC(=O)NCCc2ccc(NS(C)(=O)=O)cc2)c2ccccc2C)cc1 | 
43 | > 1450 | Cc1ccc(S(=O)(=O)N(CC(=O)NCc2ccc(Cl)cc2)c2ccc(C)cn2)cc1 | Ki [2]: > 1000 nM
44 | 224 | CCc1ccccc1N(CC(=O)NCc1ccccc1)S(=O)(=O)c1ccc(C)cc1 | Ki [2]: 63.1 nM
45 | 3.72 | CNS(=O)(=O)c1cc(CCNC(=O)CN(c2ccccc2C)S(=O)(=O)c2ccc(C)cc2)ccc1O | 
46 | 204 | Cc1ccc(S(=O)(=O)N(CC(=O)NCCc2cccc(O)c2)c2ccccc2C)cc1 | 
47 | 1290 | COc1ccc(CCNC(=O)CN(c2ccc(Cl)cc2)S(=O)(=O)c2ccc(C)cc2)cc1OC | 
48 | > 3160 | CCc1ccccc1N(CC(=O)NCCc1ccc(OC)c(OC)c1)S(=O)(=O)c1ccccc1C#N | 
49 | > 1450 | Cc1ccc(S(=O)(=O)N(CC(=O)NCc2ccc(Cl)cc2)c2ccc(C)nc2)cc1 | Ki [2]: > 1000 nM
50 | 28.8 | CCc1ccccc1N(CC(=O)NCCc1ccc(OC)c(OC)c1)S(=O)(=O)c1ccc(Br)cc1 | 
51 | 138 | CCc1ccccc1N(CC(=O)NCc1cccc(OC)c1)S(=O)(=O)c1ccc(C)cc1 | Ki [2]: 79.4 nM
52 | 1350 | Cc1ccc(S(=O)(=O)N(CC(=O)NCCc2ccccc2)c2ccccc2C)cc1 | 
